Source: ChEMBL document CHEMBL1250552, “Quantitative structure-activity relationship studies of threo-methylphenidate analogs” (Bioorg Med Chem, 2010)

Target: Sodium-dependent dopamine transporter (Rattus norvegicus, UniProt P23977)
Assay: Displacement of [3H]WIN 35428 from Sprague-Dawley rat striatal tissue after 2 hrs by liquid scintillation counting
Type: tissue-based, Striatum
How it was run: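 Male Sprague–Dawley rats anesthetized with CO₂ gas. Crude synaptosomal P₂ fraction made from striatum and homogenized in 25 mM sodium phosphate, pH 7.7, at 0 °C. Rapid filtration through glass microfiber filters, then scintillation counting.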

Chain of Sodium-dependent dopamine transporter (P23977 whole entry): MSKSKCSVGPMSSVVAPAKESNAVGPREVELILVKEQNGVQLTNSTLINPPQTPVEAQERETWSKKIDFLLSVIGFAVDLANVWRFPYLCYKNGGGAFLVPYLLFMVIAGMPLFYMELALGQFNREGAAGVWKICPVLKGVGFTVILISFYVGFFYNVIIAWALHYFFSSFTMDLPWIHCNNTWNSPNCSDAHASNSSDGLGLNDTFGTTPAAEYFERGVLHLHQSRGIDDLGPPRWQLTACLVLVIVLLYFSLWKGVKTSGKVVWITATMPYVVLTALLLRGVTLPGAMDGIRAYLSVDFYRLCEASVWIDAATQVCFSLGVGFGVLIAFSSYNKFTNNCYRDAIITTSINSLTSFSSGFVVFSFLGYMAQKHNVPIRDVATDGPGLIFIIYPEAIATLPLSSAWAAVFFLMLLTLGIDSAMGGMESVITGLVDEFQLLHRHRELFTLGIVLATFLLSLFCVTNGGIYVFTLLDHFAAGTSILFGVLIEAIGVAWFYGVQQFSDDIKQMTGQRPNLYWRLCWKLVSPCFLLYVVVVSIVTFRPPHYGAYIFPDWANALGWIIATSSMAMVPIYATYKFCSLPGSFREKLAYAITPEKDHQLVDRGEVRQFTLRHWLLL

Row | SMILES | IC50 (read-out: IC50) [µM] | IC50 (read-out: pIC50 (converted)) [µM]
1 | COC(=O)[C@H](c1cccc(N)c1)[C@H]1CCCCN1 | 0.265 | 
2 | COC(=O)[C@H](c1ccccc1)[C@H]1CCCCN1Cc1cccc(Cl)c1 (racemic) | 0.106 | 
3 | COC(=O)[C@H](c1ccccc1)[C@H]1CCCCN1Cc1ccc([N+](=O)[O-])cc1 (racemic) | 0.113 | 
4 | COC(=O)[C@H](c1ccccc1)[C@H]1CCCCN1Cc1ccco1 (racemic) | 0.536 | 
5 | COC(=O)[C@H](c1ccc(Cl)c(Cl)c1)[C@H]1CCCCN1Cc1ccccc1 (racemic) | 0.0763 | 
6 | NC(=O)[C@H](c1ccccc1)[C@H]1CCCCN1 (racemic) | 1.73 | 
7 | COC(=O)[C@H](c1ccc(Cl)c(Cl)c1)[C@H]1CCCCN1 | 0.0053 | 
8 | COC(=O)[C@H](c1ccccc1)[C@H]1CCCCN1Cc1ccccc1 | 0.0529 | 
9 | COC(=O)[C@H](c1ccc(OC)c(OC)c1)[C@H]1CCCCN1 | 0.81 | 
10 | COC[C@H](c1ccccc1)[C@H]1CCCCN1Cc1ccccc1 | 0.0178 | 
11 | COC(=O)[C@H](c1ccccc1)[C@H]1CCCCN1Cc1cccnc1 (racemic) | 0.173 | 
12 | COC(=O)[C@H](c1ccc(C)cc1)[C@H]1CCCCN1 | 0.033 | 
13 | COC(=O)[C@H](c1cccc(F)c1)[C@H]1CCCCN1 | 0.0405 | 
14 | COC(=O)[C@H](c1ccccc1)[C@H]1CCCCN1Cc1cccs1 (racemic) | 0.224 | 
15 | COC(=O)[C@H](c1ccccc1Cl)[C@H]1CCCCN1 | 1.95 | 
16 | COC(=O)[C@H](c1ccc(Br)cc1)[C@H]1CCCCN1 | 0.0069 | 
17 | NC(=O)[C@H](c1ccc(Cl)c(Cl)c1)[C@H]1CCCCN1 (racemic) | 0.0164 | 
18 | COC(=O)[C@H](c1ccccc1)[C@H]1CCCCN1CCCCc1ccccc1 (racemic) | 0.205 | 
19 | OC[C@H](c1ccccc1)[C@H]1CCCCN1Cc1ccccc1 | 0.0237 | 
20 | CC(=O)OC[C@H](c1ccccc1)[C@H]1CCCCN1 (racemic) | 0.69 | 
21 | COC[C@H](c1ccc(Cl)c(Cl)c1)[C@H]1CCCCN1 (racemic) | 0.0017 | 
22 | OC[C@H](c1ccccc1)[C@H]1CCCCN1CCCCc1ccccc1 (racemic) | 0.623 | 
23 | COC(=O)[C@H](c1ccc(C)cc1)[C@H]1CCCCN1C |  | 0.141
24 | COC(=O)[C@H](c1ccc(O)cc1)[C@H]1CCCCN1C |  | 1.2

Row | SMILES | IC50 (read-out: IC50) [µM] | IC50 (read-out: pIC50 (converted)) [µM]
25 | COC(=O)[C@H](c1ccc2ccccc2c1)[C@H]1CCCCN1 | 0.011 | 
26 | OC[C@H](c1ccccc1)[C@H]1CCCCN1CCc1ccccc1 (racemic) | 1.43 | 
27 | COC(=O)[C@H](c1ccccc1)[C@H]1CCCCN1Cc1ccoc1 (racemic) | 0.459 | 
28 | NC(=O)[C@H](c1ccccc1)[C@H]1CCCCN1Cc1ccccc1 (racemic) | 0.384 | 
29 | COC(=O)[C@H](c1cccc(Cl)c1)[C@H]1CCCCN1Cc1ccccc1 (racemic) | 0.0412 | 
30 | OC[C@H](c1ccc(Cl)c(Cl)c1)[C@H]1CCCCN1Cc1ccccc1 (racemic) | 0.00274 | 0.00269
31 | COC(=O)[C@H](c1ccccc1)[C@H]1CCCCN1CCc1ccccc1 (racemic) | 0.678 | 
32 | COC(=O)[C@H](c1ccccc1)[C@H]1CCCCN1CCCCCCc1ccccc1 (racemic) | 0.656 | 
33 | COC(=O)[C@H](c1ccccc1)[C@H]1CCCCN1Cc1ccccc1Cl (racemic) | 0.243 | 
34 | COC(=O)[C@H](c1ccc(F)cc1)[C@H]1CCCCN1 | 0.035 | 
35 | C=CCN1CCCC[C@@H]1[C@H](C(=O)OC)c1ccccc1 (racemic) | 0.597 | 
36 | COC(=O)[C@H](c1ccc(Cl)cc1)[C@H]1CCCCN1 | 0.0206 | 
37 | COC(=O)[C@H](c1ccc(N)cc1)[C@H]1CCCCN1 | 0.0345 | 
38 | O=C(OCc1ccccc1)[C@H](c1ccccc1)[C@H]1CCCCN1 (racemic) | 1.02 | 
39 | OC[C@H](c1cccc(F)c1)[C@H]1CCCCN1 (racemic) | 0.281 | 
40 | COC(=O)[C@H](c1ccccc1)[C@H]1CCCCN1CCCc1ccccc1 (racemic) | 0.267 | 
41 | OC[C@H](c1ccccc1)[C@H]1CCCCN1 (racemic) | 0.448 | 
42 | COC(=O)[C@H](c1cc(Cl)cc(Cl)c1)[C@H]1CCCCN1 (racemic) | 0.0656 | 
43 | OC[C@H](c1ccccc1)[C@H]1CCCCN1Cc1cccc(Cl)c1 (racemic) | 0.0258 | 
44 | COC(=O)[C@H](c1ccc(C(F)(F)F)cc1)[C@H]1CCCCN1 | 0.615 | 
45 | COC(=O)[C@H](c1cccc(O)c1)[C@H]1CCCCN1 | 0.321 | 
46 | COC(=O)[C@H](c1cc(C)cc(C)c1)[C@H]1CCCCN1 (racemic) | 4.69 | 
47 | OC[C@H](c1ccccc1)[C@H]1CCCCN1CCCc1ccccc1 (racemic) | 0.194 | 
48 | CN(C)C(=O)[C@H](c1ccccc1)[C@H]1CCCCN1Cc1ccccc1 (racemic) | 1.73 | 

Row | SMILES | IC50 (read-out: IC50) [µM] | IC50 (read-out: pIC50 (converted)) [µM]
49 | COC(=O)[C@H](c1ccccc1)[C@H]1CCCCN1Cc1ccsc1 (racemic) | 0.143 | 
50 | OC[C@H](c1ccc(Cl)c(Cl)c1)[C@H]1CCCCN1 (racemic) | 0.0042 | 
51 | COC[C@H](c1ccc(Cl)c(Cl)c1)[C@H]1CCCCN1Cc1ccccc1 (racemic) | 0.0042 | 
52 | COC[C@H](c1ccccc1)[C@H]1CCCCN1 (racemic) | 0.0971 | 
53 | COC(=O)[C@H](c1ccccc1)[C@H]1CCCCN1Cc1ccccn1 (racemic) | 0.369 | 
54 | COC(=O)[C@H](c1ccccc1)[C@H]1CCCCN1Cc1ccc(Cl)s1 (racemic) | 0.392 | 
55 | COC(=O)[C@H](c1ccc(OCO)c(CO)c1)[C@H]1CCCCN1C | 0.62 | 
56 | COC(=O)[C@H](c1ccc(I)cc1)[C@H]1CCCCN1 | 0.014 | 
57 | COC(=O)[C@H](c1ccc([N+](=O)[O-])cc1)[C@H]1CCCCN1 | 0.494 | 
58 | CCc1ccc([C@@H](C(=O)OC)[C@H]2CCCCN2)cc1 (racemic) | 0.737 | 
59 | COC(=O)[C@H](c1ccccc1)[C@H]1CCCCN1CCCCCc1ccccc1 (racemic) | 1.57 | 
60 | COC(=O)[C@H](c1ccccc1Br)[C@@]1(C)CCCCN1 | 1.87 | 
61 | COC(=O)[C@H](c1ccccc1)[C@H]1CCCCN1Cc1ccncc1 (racemic) | 0.128 | 
62 | COC(=O)[C@H](c1cccc(Cl)c1)[C@H]1CCCCN1 | 0.0051 | 
63 | C#CCN1CCCC[C@@H]1[C@H](C(=O)OC)c1ccccc1 (racemic) | 0.821 | 
64 | COC(=O)[C@H](c1cccc(Br)c1)[C@H]1CCCCN1 | 0.00418 | 
65 | COC(=O)[C@H](c1ccccc1)[C@H]1CCCCN1Cc1ccc(OC)cc1 (racemic) | 0.0791 | 
66 | COC(=O)[C@H](c1cccc(Cl)c1)[C@@]1(C)CCCCN1C | 0.16 | 
67 | CCN1CCCC[C@@H]1[C@H](CO)c1ccccc1 (racemic) | 2.34 | 
68 | COC(=O)[C@H](c1ccccc1)[C@H]1CCCCN1Cc1ccc(N=C=S)cc1 (racemic) | 0.422 | 
69 | COC(=O)[C@H](c1ccccc1F)[C@H]1CCCCN1 | 1.42 | 
70 | COC(=O)[C@H](c1ccccc1)[C@H]1CCCCN1Cc1ccc(Cl)cc1 (racemic) | 0.0312 | 
